Laboratory results published in ChEMBL document CHEMBL1811814, “Synthesis and evaluation of indole, pyrazole, chromone and pyrimidine based conjugates for tumor growth inhibitory activities--development of highly efficacious cytotoxic agents” (Eur J Med Chem, 2010).

How the values were obtained:
Format in all cases: functional
Parameters in all cases: scale not given: the % may be the effect or the level left
CCRF-CEM = experiment: Growth inhibition of human CCRF-CEM cells assessed tumor cell growth at 10^-5 M
Method in brief: (§1)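 NCI 60-human-tumor-cell-line panel screen. Each compound was tested at a single concentration of 10^-5 M, and percent growth of tumor cells was recorded for each cell line. Growth inhibition was expressed from these percent-growth values.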

NCI-H322M = experiment: Growth inhibition of human NCI-H322M cells assessed tumor cell growth at 10^-5 M; method in brief: as §1
786-0 = experiment: Growth inhibition of human 786-0 cells assessed tumor cell growth at 10^-5 M; method in brief: as §1
HOP-62 = experiment: Growth inhibition of human HOP62 cells assessed tumor cell growth at 10^-5 M; method in brief: as §1
UACC-62 = experiment: Growth inhibition of human UACC62 cells assessed tumor cell growth at 10^-5 M
Method in brief: (§2)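 Single-dose screen at 10^-5 M across the 60 human tumor cell line panel, run to NCI standards. The value is the percent growth of each cell line in the presence of compound. Compounds active at this dose moved on to five-concentration testing (10^-4 to 10^-8 M).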

CAKI-1 = experiment: Growth inhibition of human Caki1 cells assessed tumor cell growth at 10^-5 M; method in brief: as §1
HL-60(TB) = experiment: Growth inhibition of human HL-60(TB) cells assessed tumor cell growth at 10^-5 M
Method in brief: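 HL-60(TB), part of the 60-line panel, tested at a single concentration of 10^-5 M. The read-out is percent tumor cell growth relative to untreated growth.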

RXF 393 = experiment: Growth inhibition of human RXF393 cells assessed tumor cell growth at 10^-5 M; method in brief: as §1
HCT-116 = experiment: Growth inhibition of human HCT116 cells assessed tumor cell growth at 10^-5 M; method in brief: as §1
SN12C = experiment: Growth inhibition of human SN12C cells assessed tumor cell growth at 10^-5 M; method in brief: as §1
SW-620 = experiment: Growth inhibition of human SW620 cells assessed tumor cell growth at 10^-5 M; method in brief: as §2
MDA-MB-435 = experiment: Growth inhibition of human MDA-MB-435 cells assessed tumor cell growth at 10^-5 M; method in brief: as §1
HOP-92 = experiment: Growth inhibition of human HOP92 cells assessed tumor cell growth at 10^-5 M; method in brief: as §1
OVCAR-5 = experiment: Growth inhibition of human OVCAR5 cells assessed tumor cell growth at 10^-5 M; method in brief: as §1
PC-3 = experiment: Growth inhibition of human PC3 cells assessed tumor cell growth at 10^-5 M; method in brief: as §1
HCC 2998 = experiment: Growth inhibition of human HCC2998 cells assessed tumor cell growth at 10^-5 M; method in brief: as §1
[1] = Growth inhibition of human Hs 578T cells assessed tumor cell growth at 10^-5 M; method in brief: as §1
OVCAR-8 = experiment: Growth inhibition of human OVCAR8 cells assessed tumor cell growth at 10^-5 M; method in brief: as §1
LOX IMVI = experiment: Growth inhibition of human LOXIMVI cells assessed tumor cell growth at 10^-5 M; method in brief: as §1
SK-MEL-2 = experiment: Growth inhibition of human SK-MEL-2 cells assessed tumor cell growth at 10^-5 M; method in brief: as §1
KM12 = experiment: Growth inhibition of human KM12 cells assessed tumor cell growth at 10^-5 M; method in brief: as §1
HCT-15 = experiment: Growth inhibition of human HCT15 cells assessed tumor cell growth at 10^-5 M; method in brief: as §1
M14 = experiment: Growth inhibition of human M14 cells assessed tumor cell growth at 10^-5 M; method in brief: as §1
SNB-75 = experiment: Growth inhibition of human SNB75 cells assessed tumor cell growth at 10^-5 M; method in brief: as §2
UO-31 = experiment: Growth inhibition of human UO31 cells assessed tumor cell growth at 10^-5 M; method in brief: as §2
Malme-3M = experiment: Growth inhibition of human MALME-3M cells assessed tumor cell growth at 10^-5 M; method in brief: as §1
HT-29 = experiment: Growth inhibition of human HT-29 cells assessed tumor cell growth at 10^-5 M; method in brief: as §1
NCI-H226 = experiment: Growth inhibition of human NCI-H226 cells assessed tumor cell growth at 10^-5 M; method in brief: as §1
MDA-MB-468 = experiment: Growth inhibition of human MDA-MB-468 cells assessed tumor cell growth at 10^-5 M; method in brief: as §1
EKVX = experiment: Growth inhibition of human EKVX cells assessed tumor cell growth at 10^-5 M; method in brief: as §1
OVCAR-4 = experiment: Growth inhibition of human OVCAR4 cells assessed tumor cell growth at 10^-5 M; method in brief: as §1
MOLT-4 = experiment: Growth inhibition of human MOLT4 cells assessed tumor cell growth at 10^-5 M; method in brief: as §1
UACC-257 = experiment: Growth inhibition of human UACC257 cells assessed tumor cell growth at 10^-5 M; method in brief: as §2
BT-549 = experiment: Growth inhibition of human BT549 cells assessed tumor cell growth at 10^-5 M; method in brief: as §1
SK-MEL-28 = experiment: Growth inhibition of human SK-MEL-28 cells assessed tumor cell growth at 10^-5 M; method in brief: as §1
A549 = experiment: Growth inhibition of human A549 cells assessed tumor cell growth at 10^-5 M; method in brief: as §1
MDA-MB-231 = experiment: Growth inhibition of human MDA-MB-231 cells assessed tumor cell growth at 10^-5 M; method in brief: as §1
[2] = Growth inhibition of human […] cells assessed tumor cell growth at 10^-5 M; method in brief: as §1
SF-268 = experiment: Growth inhibition of human SF268 cells assessed tumor cell growth at 10^-5 M; method in brief: as §1
A498 = experiment: Growth inhibition of human A498 cells assessed tumor cell growth at 10^-5 M; method in brief: as §1
NCI-H23 = experiment: Growth inhibition of human NCI-H23 cells assessed tumor cell growth at 10^-5 M; method in brief: as §1
SR = experiment: Growth inhibition of human SR cells assessed tumor cell growth at 10^-5 M; method in brief: as §2
ACHN = experiment: Growth inhibition of human ACHN cells assessed tumor cell growth at 10^-5 M; method in brief: as §1
DU-145 = experiment: Growth inhibition of human DU145 cells assessed tumor cell growth at 10^-5 M; method in brief: as §1
U-251 = experiment: Growth inhibition of human U251 cells assessed tumor cell growth at 10^-5 M; method in brief: as §2
OVCAR-3 = experiment: Growth inhibition of human OVCAR3 cells assessed tumor cell growth at 10^-5 M; method in brief: as §1
NCI/ADR-RES = experiment: Growth inhibition of human NCI/ADR-RES cells assessed tumor cell growth at 10^-5 M; method in brief: as §1
K562 = experiment: Growth inhibition of human K562 cells assessed tumor cell growth at 10^-5 M; method in brief: as §1
IGROV-1 = experiment: Growth inhibition of human IGROV1 cells assessed tumor cell growth at 10^-5 M; method in brief: as §1

Compound: CN1C(=O)C(=Cc2coc3ccccc3c2=O)C(=O)N(C)C1=O
- Activity (CCRF-CEM): 97.29%
- Activity (NCI-H322M): 115.86%
- Activity (786-0): 95.26%
- Activity (HOP-62): 84.39%
- Activity (UACC-62): 87.77%
- Activity (CAKI-1): 105.77%
- Activity (HL-60(TB)): 92.68%
- Activity (RXF 393): 91.99%
- Activity (HCT-116): 85.46%
- Activity (SN12C): 88.79%
- Activity (SW-620): 102.73%
- Activity (MDA-MB-435): 104.58%
- Activity (HOP-92): 87.53%
- Activity (OVCAR-5): 92.09%
- Activity (PC-3): 94.7%
- Activity (HCC 2998): 99.12%
- Activity [1]: 96.44%
- Activity (OVCAR-8): 86.75%
- Activity (LOX IMVI): 89.46%
- Activity (SK-MEL-2): 95.42%
- Activity (KM12): 109.04%
- Activity (HCT-15): 82.74%
- Activity (M14): 90.53%
- Activity (SNB-75): 85.44%
- Activity (UO-31): 67.73%
- Activity (Malme-3M): 137.21%
- Activity (HT-29): 112.32%
- Activity (NCI-H226): 87.83%
- Activity (MDA-MB-468): 104.25%
- Activity (EKVX): 98.76%
- Activity (OVCAR-4): 97.92%
- Activity (MOLT-4): 81.25%
- Activity (UACC-257): 94.47%
- Activity (BT-549): 87.93%
- Activity (SK-MEL-28): 108.31%
- Activity (A549): 104.96%
- Activity (MDA-MB-231): 96.45%
- Activity [2]: 62.63%
- Activity (SF-268): 98.13%
- Activity (A498): 120.85%
- Activity (NCI-H23): 84.27%
- Activity (SR): 72.89%
- Activity (ACHN): 93.31%
- Activity (DU-145): 106.58%
- Activity (U-251): 93.36%
- Activity (OVCAR-3): 103.79%
- Activity (NCI/ADR-RES): 85.24%
- Activity (K562): 105.28%
- Activity (IGROV-1): 95.15%
